Rev-erbA mod – modulators of Rev-erb alpha DNA binding, primary screen, biochemical, FITC-DNA, fluorescence polarization, uHTS. activity, % at 10 µM. AID 1259318, 2017. Rev-erbα–FITC-DNA binding, 90 min. hit rate 0.79% among 370,000. Nuclear receptor subfamily 1 group D member 1 (Homo sapiens), P20393;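 active = activity above about 14%, limit read from the data; passing the limit was not always enough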;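 note: 0% = DMSO wells with 35 nM protein and 100% = DMSO wells with 750 nM protein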
CSN deneddyl inh – inhibitors of CSN-mediated cullin deneddylation, primary screen, biochemical, fluorescence polarization, uHTS; Purified CSN, SCF-Nedd8-OG deneddylation; inhibition, % at 12.5 µM; hit rate 0.38% among 360,000;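 active = pattern-corrected inhibition above about 35%, with an unprinted fluorescence ratio check between 0.5 and 1.5, limit read from the data, passing the limit was not always enough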;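 note: 0% = enzyme with substrate and 100% = substrate without enzyme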
Target sequence (Q92905 whole entry, looked up, one chain of several): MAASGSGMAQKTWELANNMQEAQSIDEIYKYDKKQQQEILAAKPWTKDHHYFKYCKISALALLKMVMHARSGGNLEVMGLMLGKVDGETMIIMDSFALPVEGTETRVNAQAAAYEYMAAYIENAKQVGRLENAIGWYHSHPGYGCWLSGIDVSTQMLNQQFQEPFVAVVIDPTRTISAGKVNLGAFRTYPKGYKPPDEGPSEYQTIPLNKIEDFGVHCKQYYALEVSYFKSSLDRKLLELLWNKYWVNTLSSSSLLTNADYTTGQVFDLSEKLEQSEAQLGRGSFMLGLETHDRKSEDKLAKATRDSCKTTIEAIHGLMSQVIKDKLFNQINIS
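Assay system: HEK293T-derived human Csn5 enzyme; quantity: 0.24 nM enzyme; medium: Tris/NaCl/DTT buffer, pH 7.5; also added: substrate SCFSkp2-Nedd8OG, 10 nM; doses: 12.5 µM compound; schedule: 90 min reaction at room temperature; signal: FP; read-out: % inhibition of substrate cleavage by Csn5; benchmarks: substrate-only high control, full reaction low control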
TPT1 inh – Candida albicans TPT1 enzyme inhibitors, primary screen, biochemical, fluorescence polarization; recombinant caTPT1, FP RNA substrate dephosphorylation; inhibition, % at 5 µM; hit rate 0.81% among 300,000; AID 1962, 2009;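 active = inhibition above the mean of all tested compounds plus 3 SD, set per screening campaign, cut at about 24% in these data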;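 note: plate controls were DMSO alone for no effect and ferristatin control at 100 nM for full effect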
HNF4A DNA FP – change in binding of human HNF4A to DNA, primary screen, biochemical, fluorescence polarization, FITC-DNA; Hepatocyte nuclear factor 4-alpha (Homo sapiens), P41235; 1 h; activity change, % at 10 µM; hit rate 0.3% among 360,000; in the data active = activity change above about 30%, passing the limit was not always enough
An asterisk follows results filed as active; / = no result given. In the library only some 1.7% were active in any assay of this set; here they are far more common.

SMILES	Rev-erbA mod	CSN deneddyl inh	TPT1 inh	HNF4A DNA FP
Cc1onc(-c2ccccc2Cl)c1C(=O)NCc1ccco1	-21	49*	4	-12
S=C(SCc1nc(-c2ccc(Cl)cc2)no1)N1CCSCC1	2	/	/	/
COc1ccc(-c2cc(-c3ccc(Cl)cc3)c(C#N)c(SCC(=O)O)n2)cc1	-10	41*	-2	-6
CCn1c(=O)cc(N2CCN(c3cccc(C(F)(F)F)c3)CC2)[nH]c1=O	-5	/	/	/
Cc1cc(Oc2ccc(N)cn2)cc(C)c1Cl	-3	8	10	3
CCOc1ccccc1C(=O)Nc1ccc(-n2nncc2C(C)(C)C)cc1	3	-6	-3	70*
O=C1NC[C@H](CC2CCCCC2)N(CCc2cccc(F)c2)C1=O	-3	38*	-3	4
CCc1ccc(C2C(C#N)=C(N)OC3=C2C(=O)CCC3)s1 (centres undefined)	7	1	-3	1
CCn1c2ccccc2c2cc(NC(=O)COC(=O)c3ccc(F)cc3F)ccc21	2	/	/	/
O=C(/C=C/c1ccc(O)cc1)c1ccccc1	5	6	4	0
N#C/C(=C\c1ccc(C(=O)O)cc1)c1nc2sc3c(c2c(=O)[nH]1)CCCC3	-5	70*	/	11
CCOC(=O)CCC(=O)Nc1ccc([N+](=O)[O-])cc1C	-3	-8	5	30*
Cc1cccc(NC(=O)c2cc(S(=O)(=O)N3CCCC3)cn2C)c1	3	2	-3	-1
COc1ccc(OCC(=O)Nc2cc(-c3nn4c(C)nnc4s3)ccc2C)cc1	5	11	1	42*
Cc1ccc2nc(C)cc(NCCO)c2c1	1	77*	-1	0
CCCCCCC[C@H](N)[C@H](O)C(=O)N(C)[C@@H](CCS(C)=O)C(=O)N[C@@H](Cc1ccc(O)cc1)C(=O)O (some centres undefined)	3	/	/	/
CN1CCN(C(=O)CCCN2C(=O)/C(=C/c3ccccc3)SC2=S)CC1	2	0	3	0
O=C(CCOc1ccccc1)NCC(c1ccco1)N1CCCCC1 (centres undefined)	-4	-5	2	51*
CCCN1CCCCC(NC(=O)c2ccc(Cl)cc2Cl)C1=O (centres undefined)	-10	/	/	/
CCn1c(SCC(=O)c2ccccc2)nnc1-c1cccnc1	-3	3	2	36*
O=C(C=Cc1ccccc1)c1ccc([N+](=O)[O-])cc1	7	3	/	5
CC(C)(C)OC(=O)NCc1cc2c(cc1/C=C/S(=O)(=O)NC1CCCC1)OCO2	6	/	/	/
COc1cc(C(=O)N2CCC(NC(=O)C(Cc3ccc(C(C)C)cc3)NC(C)=O)CC2)cc(OC)c1OC (centres undefined)	-2	0	-4	52*
CCOC(=O)C1=CCN(S(=O)(=O)c2ccc(Cl)cc2)C1c1cccc(F)c1 (centres undefined)	-7	/	/	/
Cc1cc(C(=O)COC(=O)c2ccc(F)cc2)c(C)n1C	-11	-4	/	-3
SMILES	Rev-erbA mod	CSN deneddyl inh	TPT1 inh	HNF4A DNA FP
CC(C)(C)OC(=O)NCc1ccc(NC(=O)c2nc[nH]c2C(=O)NCCCCCCNC(=O)c2[nH]cnc2C(=O)Nc2ccc(CNC(=O)OC(C)(C)C)cc2)cc1	8	17	/	46*
Cc1cnc2nc(-c3ccccc3)ccc2c1	-5	83*	/	4
O=C1NC(=S)SC1=Cc1ccccn1	2	1	/	64*
CC(C)(C)c1ccc(Oc2ccc(N)cn2)cc1	-3	-78	5	64*
NNC(=O)COc1ccc(F)cc1	0	-2	1	32*
COCCN(C(=O)c1cc(-c2ccco2)nc2ccccc12)c1c(N)n(Cc2ccccc2)c(=O)[nH]c1=O	-24	37*	/	-20
O=C(NCCCCCCCN1CCCCCCC1)C(C1CCCCC1)C1CCCCC1	-2	55*	/	24
CC(=O)c1cccc(NS(=O)(=O)N(C)C)c1	-1	0	1	50*
O=C(/C=C/c1ccc(Br)cc1)NC(=S)Nc1ccc(S(=O)(=O)Nc2nccs2)cc1	-28	75*	-2	-44
O=c1nc(Nc2ccccc2)sc2ccc([N+](=O)[O-])cc12	-15	43*	-6	-3
COc1ccc(/C=N\NC(=O)c2ccc([N+](=O)[O-])cc2)cc1COc1c(F)c(F)cc(F)c1F	-9	2	/	0
O=C(N/N=C\c1cccnc1)c1cc(-c2ccc(Cl)s2)[nH]n1	-10	39*	2	8
CC(=O)OC12CCCN(C1)/C(=C/c1cccc(Cl)c1)C2 (centres undefined)	1	/	/	/
NS(=O)(=O)c1ccc2nc(NC(=O)Nc3ccc(F)cc3)sc2c1	-1	23	10	43*
O=c1ccc(-c2ccc(S(=O)(=O)NCc3cccc(Br)c3)s2)n[nH]1	-1	-4	-2	36*
O=C(NN=Cc1ccco1)c1cccnc1	-1	/	/	/
C[C@H](c1ccccc1)N1C[C@@H](COCc2ccccc2)Oc2cccc(Oc3ccc(F)cc3)c2S1(=O)=O	12	/	/	/
C[C@@H]1CN([C@@H](C)CO)C(=O)CCCn2cc(nn2)CO[C@H]1CN(C)C(=O)Nc1cccc(C(F)(F)F)c1	-4	/	/	/

Bioassay records as filed in PubChem.
